Activity calls are given as the source filed them. The rule behind the calls is not given here.
How the values were obtained:
HL-60 [1] = experiment: Induction of apoptosis in human HL60 cells assessed as DNA fragmentation at 12.5 uM after 24 hrs by agarose gel electrophoresis; format: functional, cell-based
Outline: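 HL-60 cells treated with 12.5 µM compound for 24 h; DNA extracted and laddering resolved by agarose gel electrophoresis against a 100 bp marker; representative of three independent experiments.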

[2] = Cytotoxicity against human HF19 cells assessed as cell viability after 24 hrs by MTT assay; format: cell-based; conditions: HF19, 24 h
Outline: (§1)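 Cells exposed to compounds at 3.125 to 50 µM for 24 h; proliferation read by MTT assay; IC50 (µM) reported. Panel: leukemia lines HL-60, U937, THP-1, Jurkat; stomach KATO III; colon HCT-15; hepatoma HepG2; normal skin fibroblasts NB1RGB and HF-19.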

[3] = Cytotoxicity against human NB1RGB cells assessed as cell viability after 24 hrs by MTT assay; format: cell-based; outline: as §1
HepG2 = experiment: Cytotoxicity against human HepG2 cells assessed as cell viability after 24 hrs by MTT assay; format: functional, cell-based; conditions: HepG2, 24 h; outline: as §1
HCT-15 = experiment: Cytotoxicity against human HCT15 cells assessed as cell viability after 24 hrs by MTT assay; format: functional, cell-based; conditions: HCT-15, 24 h; outline: as §1
[4] = Cytotoxicity against human KATO III cells assessed as cell viability after 24 hrs by MTT assay; format: functional, cell-based; outline: as §1
Jurkat = experiment: Cytotoxicity against human Jurkat cells assessed as cell viability after 24 hrs by MTT assay; format: functional, cell-based; outline: as §1
THP-1 = experiment: Cytotoxicity against human THP1 cells assessed as cell viability after 24 hrs by MTT assay; format: functional, cell-based; conditions: THP-1, 24 h; outline: as §1
U-937 = experiment: Cytotoxicity against human U937 cells assessed as cell viability after 24 hrs by MTT assay; format: functional, cell-based; conditions: U-937, 24 h; outline: as §1
HL-60 [5] = experiment: Cytotoxicity against human HL60 cells assessed as cell viability after 24 hrs by MTT assay; format: functional, cell-based; conditions: HL-60, 24 h; outline: as §1
HL-60 [6] = experiment: Induction of apoptosis in human HL60 cells assessed as DNA fragmentation at 12.5 uM after 24 hrs by agarose gel electrophoresis in presence of caspase inhibitior Z-VAD-FMK and Z-DEVD-FMK; format: functional, cell-based
Outline: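 HL-60 cells pretreated 1 h with 50 µM caspase inhibitor (z-VAD-FMK, broad; z-DEVD-FMK, caspase-3), then given 12.5 µM compound for 24 h; DNA fragmentation by agarose gel electrophoresis; representative of three independent experiments.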

HL-60 [7] = experiment: Induction of apoptosis in human HL60 cells assessed as activation of caspase 3 at 12.5 uM by Western blot analysis; format: functional, cell-based; conditions: TDE = time-dependent effect
Outline: (§2)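 HL-60 cells given 12.5 µM compound for 6–24 h, then lysed; caspase-3 and PARP (cleavage) probed by Western blot with β-actin as loading control; representative of three independent experiments.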

HL-60 [8] = experiment: Induction of apoptosis in human HL60 cells assessed as PARP cleavage at 12.5 uM by Western blot analysis; format: functional, cell-based; conditions: TDE = time-dependent effect; outline: as §2
HL-60 [9] = experiment: Induction of apoptosis in human HL60 cells assessed as DNA fragmentation at 12.5 uM by agarose gel electrophoresis; format: functional, cell-based; conditions: TDE = time-dependent effect
Outline: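 Time course: HL-60 cells exposed to 12.5 µM compound for 6–24 h; DNA fragmentation assessed by agarose gel electrophoresis; representative of three independent experiments.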

HL-60 [10] = experiment: Induction of apoptosis in human HL60 cells assessed as chromatin condensation at 12.5 uM after 24 hrs by Hoechst 33258 staining-based fluorescent microscopy; format: functional, cell-based
Outline: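 Nuclear morphology: HL-60 cells treated 24 h with 12.5 µM compound, stained with Hoechst 33258, and viewed by fluorescence microscopy at ×400; representative of three independent experiments.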

| SMILES | Activity (HL-60 [1]) | IC50 [2] [µM] | IC50 [3] [µM] | IC50 (HepG2) [µM] | IC50 (HCT-15) [µM] | IC50 [4] [µM] | IC50 (Jurkat) [µM] | IC50 (THP-1) [µM] | IC50 (U-937) [µM] | IC50 (HL-60 [5]) [µM] | Activity (HL-60 [6]) | Activity (HL-60 [7]) | Activity (HL-60 [8]) | Activity (HL-60 [9]) | Activity (HL-60 [10]) |
| --- | --- | --- | --- | --- | --- | --- | --- | --- | --- | --- | --- | --- | --- | --- | --- |
| CCC(C)C(=O)c1c(O)c2c(c3c([C@@H](O)CC)cc(=O)oc13)OC(C(C)(C)O)C2 (some centres not stated) | inactive | > 50 | > 50 | > 50 | > 50 | > 50 | > 50 | 40.6 | 33.4 | 29.2 | – | – | – | – | – |
| CCCC(=O)c1c(O)c(C/C=C(\C)CCC=C(C)C)c(O)c2c([C@@H](O)CC)cc(=O)oc12 [KAYEASSAMIN A] | Active | > 50 | > 50 | > 50 | > 50 | 12 | 19.8 | 16.7 | 19.9 | 11.9 | inactive | tde | tde | tde | Active |
| CCCC(=O)c1c2c(c3oc(=O)cc(CCC)c3c1O)C=CC(C)(C)O2 | inactive | > 50 | > 50 | > 50 | > 50 | > 50 | > 50 | > 50 | 47.6 | 37.2 | – | – | – | – | – |
| O=c1cc(-c2ccc(O)c(-c3c(O)cc(O)c4c(=O)cc(-c5ccc(O)cc5)oc34)c2)oc2cc(O)cc(O)c12 [AMENTOFLAVONE] | inactive | > 50 | > 50 | > 50 | > 50 | > 50 | > 50 | > 50 | > 50 | > 50 | – | – | – | – | – |
| CCC(C)C(=O)c1c(O)c(C/C=C(\C)CCC=C(C)C)c(O)c2c([C@@H](O)CC)cc(=O)oc12 (some centres not stated) [SURANGIN C] | Active | > 50 | > 50 | > 50 | > 50 | 10.6 | 23.1 | 21.5 | 27.6 | 13.3 | – | – | – | – | Active |
| O=c1cc(-c2ccc(O)cc2)oc2cc(O)c([C@@H]3O[C@H](CO)[C@@H](O)[C@H](O)[C@H]3O)c(O)c12 [ISOVITEXIN] | inactive | > 50 | > 50 | > 50 | > 50 | > 50 | > 50 | > 50 | > 50 | > 50 | – | – | – | – | – |
| CCC(C)C(=O)c1c(O)c(CC=C(C)C)c(O)c2c([C@@H](O)CC)cc(=O)oc12 (some centres not stated) | Active | > 50 | > 50 | > 50 | > 50 | 24.1 | 29.9 | 9.23 | 18.8 | 13.7 | – | – | – | – | Active |

— ChEMBL document CHEMBL2311482, “Antiproliferative and apoptotic effects of compounds from the flower of Mammea siamensis (Miq.) T. Anders. on human cancer cell lines” (Bioorg Med Chem Lett, 2013)
